Molecules are shown by their SMILES.

The series in a line: Toxicity liver stage against HepG2, at 10uM. The format is cell-based. More on the design: test concentration 10 uM, cell line HepG2-A16-CD81EGFP. The note with it: human, HepG2-A16-CD81EGFP cells; read-out: INHIBITION
An outline of the steps:
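Uninfected HepG2-A16-CD81EGFP cells, 3 × 10^3 per well, 1536-well, plated on prespotted compound at 10 μM final, parasite-free screening media added to match infected plates; puromycin 10 μM positive, DMSO 0.5% negative; run in parallel with 48 h PbLuc assay at 37 °C, 5% CO2; viability by CellTiter-Glo luminescence, normalized to controls.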
On to `CCc1ccc(OCC(O)CN2CCC(O)CC2)cc1` (stereo unspecified), for which the cytotoxicity at 10 µM came out at 3.99%.

As to `CN(Cc1ccccc1)C1(C(=O)NC(CO)CO)Cc2ccccc2C1`, the cytotoxicity at 10 µM amounted to 2.59%.

For `CCN1C(=O)[C@]2(CC[C@@H]3CN(C(=O)Nc4ccc(F)cc4)C[C@@H]32)N=C1C`, the cytotoxicity at 10 µM was 3.22%.

In the case of `O=C(NCc1cnc2n1CCN(CC1CCOCC1)C2)c1ccno1`, the cytotoxicity at 10 µM was -101%.

Turning to `O=C(COc1cccc(F)c1)N1CCCCC1c1ccn2ccnc2n1` (stereo unspecified), the cytotoxicity at 10 µM was -6.11%.

As for `CC(c1ccncc1)n1cc2nc(N(C)C)[nH]cc-2c1=O` (stereo unspecified), the cytotoxicity at 10 µM was -3.64%.

On to `CCc1ccc2nc(C)cc(C(=O)NCc3csc(N(C)C)n3)c2c1`, for which the cytotoxicity at 10 µM is 2.64%.

For the compound `O=C(NCCCO)c1nc(-c2ccc3cc[nH]c3c2)no1`, the cytotoxicity at 10 µM stood at 4.28%.

Take `O=C(NCCn1nc2ccccn2c1=O)c1cccc2[nH]ncc12`: the cytotoxicity at 10 µM is -0.472%.

On to `O=C(NCCc1cnccn1)C1(N2CCCCC2)Cc2ccccc2C1`, for which the cytotoxicity at 10 µM was -7.82%.

For `O=C(NCC1CCN(Cc2cc3ccccc3[nH]2)C1)c1ccsc1` (stereo unspecified), the cytotoxicity at 10 µM stood at 15.6%.

Regarding `NC(=O)C1CCN(c2nc3nccc(-c4cccnc4)c3c(=O)[nH]2)CC1`, the cytotoxicity at 10 µM came to 12.1%.

With `CC(CO)NC(=O)c1ccc(NCc2ccccc2)cc1` (stereo unspecified), the cytotoxicity at 10 µM was -6.63%.

`CCN(C)c1ccc(CNC(=O)CCn2cc(C)cn2)cc1F`: the cytotoxicity at 10 µM was -9.51%.

As for `CC(CCNC(=O)N1CCC1)N(C)C(=O)OC(C)(C)C` (stereo unspecified), the cytotoxicity at 10 µM was -5.61%.

Regarding `Cc1ccsc1C(CNC(=O)c1cc(=O)[nH]c(=O)[nH]1)N(C)C` (stereo unspecified), the cytotoxicity at 10 µM stood at 8.99%.

On to `CCc1nnc(SCC(=O)N2C[C@H]3CC[C@@H](C2)N(CC=C(C)C)C3)[nH]1`, for which the cytotoxicity at 10 µM is -6.18%.

Regarding `Cc1csc(N2CCCN(C(=O)C(C(C)C)n3cncn3)CC2)n1` (stereo unspecified), the cytotoxicity at 10 µM is -7.71%.

In the case of `COc1ccc(C(CO)NC(=O)Nc2cccc(C#N)c2)cc1` (stereo unspecified), the cytotoxicity at 10 µM is -17.9%.

With `COc1ccc(C)cc1CC(=O)NC(CC(=O)O)c1ccc(F)cc1` (stereo unspecified), the cytotoxicity at 10 µM came to 7.66%.

As for `CCCS(=O)(=O)NCc1nc(C)cc(N2CCCC2)n1`, the cytotoxicity at 10 µM was determined as 8.09%.

As for `CCOc1ccc2cc(C(=O)N3CCn4c(CC)nnc4C3)[nH]c2c1`, the cytotoxicity at 10 µM is -4.77%.

For `Cc1nc(CN(CCS(C)(=O)=O)C(C)C)no1`, the cytotoxicity at 10 µM is 0.329%.

Take `CCS(=O)(=O)N1CC[C@H]2O[C@@H](c3nnc(C)o3)CC[C@H]21`: the cytotoxicity at 10 µM is -63.7%.

For the compound `CCc1noc(CN(CC(=O)N2CCCCC2)c2cccc(C)c2)n1`, the cytotoxicity at 10 µM is -6.61%.

Turning to `COc1c(C2CCCN2C(=O)CCNc2ncccn2)c(C)nn1C` (stereo unspecified), the cytotoxicity at 10 µM was -5.1%.

Turning to `CN1CCOC(CNCc2ccccc2OCc2ccccn2)C1` (stereo unspecified), the cytotoxicity at 10 µM was -9.39%.

For `Cc1ccc(N2CCCC(NCC(=O)NCC3CC3)C2)nn1` (stereo unspecified), the cytotoxicity at 10 µM is -2.5%.

For the compound `CCn1cc(CNc2ccc(Br)c(OC)c2)cn1`, the cytotoxicity at 10 µM came out at 5.42%.

`COc1ccc2c(c1)C1(CCN(Cc3cnn(C)c3)CC1)N(C)CC2`: the cytotoxicity at 10 µM was -136%.

Turning to `CCN(CC)Cc1cc(C(=O)N2CC(C)(C)[C@@](C)(O)C2)c(C)o1`, the cytotoxicity at 10 µM is 1.07%.

`COc1ccc(-c2noc(C(CC(C)C)N3CCCCC3=O)n2)cn1` (stereo unspecified): the cytotoxicity at 10 µM is -54.2%.

In the case of `Cc1c(C(=O)N2CCCC(n3cccn3)C2)nnn1-c1ccccc1` (stereo unspecified), the cytotoxicity at 10 µM was -3.45%.

`CC(Cc1cccc(F)c1)C(=O)NS(=O)(=O)c1ccc(F)cc1` (stereo unspecified): the cytotoxicity at 10 µM came to 5.58%.

In the case of `CN1CCN(C(=O)c2cccn2C)c2ccccc2C1`, the cytotoxicity at 10 µM worked out at 7.28%.

Consider `CN(C)C(=O)N1Cc2nnn(C)c2C(COCC2CC2)C1` (stereo unspecified), for which the cytotoxicity at 10 µM is -10.7%.

For `COCCC(=O)N1CCCCC1c1ccc(F)cc1` (stereo unspecified), the cytotoxicity at 10 µM is -41.3%.

`CC(Cc1ccco1)NC(=O)CSc1nnc[nH]1` (stereo unspecified): the cytotoxicity at 10 µM was 13%.

In the case of `Cc1cc(CN2Cc3ccccc3CC2c2nnc(C)o2)no1` (stereo unspecified), the cytotoxicity at 10 µM is 2.89%.

In the case of `COC(=O)c1ccc(NC2CCN(CC(F)(F)F)C2=O)cc1C` (stereo unspecified), the cytotoxicity at 10 µM turned out to be 2.79%.

As for `Cc1nccc(N[C@H]2CN(C(=O)CCN3CCCC3=O)C[C@@H]2C(C)C)n1`, the cytotoxicity at 10 µM was -6.3%.

Turning to `CC1=N[C@@]2(CC[C@@H]3CN(Cc4ccccc4)C[C@@H]32)C(=O)N1CC1CC1`, the cytotoxicity at 10 µM is -0.302%.

`COC(=O)C1CN(Cc2ccn(-c3ccc(F)cc3)n2)CCO1` (stereo unspecified): the cytotoxicity at 10 µM is -8.51%.

For the compound `Cc1nc(C(=O)NCc2ccc(N3CCNC(=O)C3)c(F)c2)cs1`, the cytotoxicity at 10 µM was -0.0162%.

Regarding `COc1ccc(F)cc1C(C)NC(=O)c1nnc(C)s1` (stereo unspecified), the cytotoxicity at 10 µM is -0.213%.

For `CC(NC(=O)Nc1cccnc1N1CCOCC1)c1ccccc1` (stereo unspecified), the cytotoxicity at 10 µM came to 2.83%.

With `O=C(CCC1CCCC1)N1CCC(O)(C(F)(F)F)C1` (stereo unspecified), the cytotoxicity at 10 µM was -0.0394%.

In the case of `Cc1nc(C)c(C(=O)N(C)Cc2cnn(C)c2)s1`, the cytotoxicity at 10 µM is -1.57%.

For `CC(C)Cc1cc(C(=O)NCCc2nnc(N)s2)n(C)n1`, the cytotoxicity at 10 µM was 0.649%.

As to `CC(C)N1CC2(CCCN(c3ncc(Cl)cc3F)C2)CCC1=O` (stereo unspecified), the cytotoxicity at 10 µM amounted to 12.2%.

Turning to `CC(C(=O)Nc1ccc(Cl)cn1)N1CCc2nn(C)c(=O)cc2C1` (stereo unspecified), the cytotoxicity at 10 µM is 4.81%.

For `CCc1ncc2c(n1)CN(Cc1nc3c(F)cccc3[nH]1)CC2`, the cytotoxicity at 10 µM was 19%.

On to `CCc1n[nH]c(C2CN(CCc3cccs3)CCO2)n1` (stereo unspecified), for which the cytotoxicity at 10 µM worked out at 3.83%.

Regarding `O=C(c1ncccn1)N1C[C@@H]2COC[C@]2(c2nnc(C3CC3)o2)C1`, the cytotoxicity at 10 µM is -1.31%.

As to `Cc1nccn1CCC1CCN(c2ncccn2)CC1`, the cytotoxicity at 10 µM is -3%.

Take `CC(C)=CCN1CCN(C(=O)C2CCS(=O)(=O)C2)CC1` (stereo unspecified): the cytotoxicity at 10 µM was -90.5%.

As to `Cc1ccccc1-n1ncc(C(=O)N2CCCC2c2cnn(C)c2)c1C` (stereo unspecified), the cytotoxicity at 10 µM was -4.84%.

Take `COc1ccc(N(C(=O)Cc2ccc(C)nc2)C(C)C)cc1F`: the cytotoxicity at 10 µM is 0.854%.

Turning to `COc1ccc(Cl)cc1CN(C)CC(=O)Nc1ccnn1C(C)C1CC1` (stereo unspecified), the cytotoxicity at 10 µM stood at 4.85%.

With `CN1CCC(c2nnc3ccc(C(=O)NC4CCCC4)cn23)C1` (stereo unspecified), the cytotoxicity at 10 µM was -1.37%.

For `CCOCC(=O)Nc1ccc(N2CCSCC2)cc1C`, the cytotoxicity at 10 µM stood at 9.53%.

In the case of `CCOc1ncccc1NC(=O)c1cccs1`, the cytotoxicity at 10 µM was 0.932%.

Regarding `c1ccc2c(c1)CCN2c1nc(N2CCOCC2)c2nn[nH]c2n1`, the cytotoxicity at 10 µM was -3.29%.

Consider `CN1CCOC(C)(C(=O)N2CCN(C3CCCC3)CC2)C1` (stereo unspecified), for which the cytotoxicity at 10 µM was -25.8%.

For the compound `CC(=O)N[C@@H]1CN(c2nc(CO)cs2)C[C@H]1c1ccc(C)o1`, the cytotoxicity at 10 µM is -47%.

As for `COc1ccc(CNC(=O)C2=NN(c3ccc(C)cc3)C(=O)CN2)cc1`, the cytotoxicity at 10 µM amounted to 17.5%.

As for `CCN1CCC(CC(=O)N[C@H](C(=O)O)c2cccc(F)c2F)CC1`, the cytotoxicity at 10 µM was -2.62%.

As for `Cc1csc([C@@H]2C[C@@H]3CCN(Cc4cnn(C)c4)C[C@H]3O2)n1`, the cytotoxicity at 10 µM was -4.87%.

Consider `CSc1ccc(-n2ccnc2-c2cc3n(n2)CCNC3)cc1`, for which the cytotoxicity at 10 µM is -9.94%.

In the case of `Cc1cc(NCc2cccc(C#N)c2)ccc1Br`, the cytotoxicity at 10 µM was 7.99%.

In the case of `O=C(N1CCCC1)N1CCc2c(CNc3ncccn3)cncc2C1`, the cytotoxicity at 10 µM was found to be 3.97%.

For the compound `CN(C)C1CCN(C(=O)Cc2csc(-c3ncccn3)n2)CC1`, the cytotoxicity at 10 µM was -0.279%.

Turning to `CCOc1ccc(C#N)cc1NCC(=O)NC(=O)Nc1ccccc1`, the cytotoxicity at 10 µM is -11.8%.

For `COCC(=O)NC(Cc1cc(N(C)C)nc(C2CC2)n1)c1ccccc1` (stereo unspecified), the cytotoxicity at 10 µM was determined as 3.03%.

`Cn1cnnc1S(=O)(=O)C1CCN(C(=O)c2cccs2)CC1`: the cytotoxicity at 10 µM is 6.03%.

Turning to `CN1CCCC(N2CCN(c3nc4ccccn4c3C#N)CC2)C1` (stereo unspecified), the cytotoxicity at 10 µM was 1.52%.

On to `Cc1cnn(CCNCc2ccc(OCc3cccnc3)cc2)c1`, for which the cytotoxicity at 10 µM is -12.1%.

For `c1cn(CCn2cnnc2)c(-c2cc3n(n2)CCCNC3)n1`, the cytotoxicity at 10 µM was -0.309%.

As for `CN1CCc2c1nc1c(c2N)CCC1`, the cytotoxicity at 10 µM was 0.0371%.

Regarding `CC(C)n1[nH]c(=O)c2c1NC(=O)CSC2c1ccc(OCC(N)=O)cc1` (stereo unspecified), the cytotoxicity at 10 µM was 8.46%.

Turning to `Cc1nn(CCC#N)c(C)c1CCC(=O)N(C)Cc1ccsc1`, the cytotoxicity at 10 µM was -3.57%.

Regarding `Cc1cnc(C(=O)N2CCC3(CC2)CC(c2ccncc2)C(=O)N3)cn1` (stereo unspecified), the cytotoxicity at 10 µM is 9.14%.

Turning to `CC(=O)N1CCN2C(=O)N(Cc3ccc(F)cc3)C[C@H]2C1`, the cytotoxicity at 10 µM is -4.26%.

As for `Cc1ccc(S(=O)(=O)N2CCC(c3n[nH]cc3C)C2)cc1` (stereo unspecified), the cytotoxicity at 10 µM is -14.3%.

As to `CN(C)c1ncnc2c1CCN(Cc1nccs1)CC2`, the cytotoxicity at 10 µM was determined as 6.1%.

As to `O=C(CCC(=O)N1CCNC(=O)C1c1cccc(F)c1)NC1CCCC1` (stereo unspecified), the cytotoxicity at 10 µM was 2.68%.

Take `CC(=O)N1CCc2cc(C(=O)O)c(-c3ccsc3)nc2CC1`: the cytotoxicity at 10 µM came out at 13.8%.

As to `N#Cc1ccccc1N1CC2(CCCCN2CC2CC2)CC1=O` (stereo unspecified), the cytotoxicity at 10 µM stood at 10.7%.

Consider `Cc1cccc(CNC(=O)c2cccnc2N)c1`, for which the cytotoxicity at 10 µM turned out to be 11%.

For `Cc1nc(NC(=O)N2CCCC(C(C)(C)O)C2)nn1C` (stereo unspecified), the cytotoxicity at 10 µM came out at 13.5%.

Consider `Cc1cccc(C(=O)N2CCCCC2c2[nH]ncc2S(C)(=O)=O)c1` (stereo unspecified), for which the cytotoxicity at 10 µM is -7.44%.

For `COc1ccc(C(=O)Nc2ccc3ncn(C(C)C)c(=O)c3c2)cc1`, the cytotoxicity at 10 µM turned out to be 4.04%.

`CC(C)Nc1ncccc1C(=O)NCc1ccnn1C`: the cytotoxicity at 10 µM was -5.87%.

Consider `Cc1nc(CN2CCN3C[C@H](Oc4cncnc4)C[C@H]3C2)cs1`, for which the cytotoxicity at 10 µM is -81.4%.

In the case of `COC(=O)N1CCN(Cc2ccccc2Cl)CC1`, the cytotoxicity at 10 µM was -0.227%.

With `CO[C@H]1CN(C(=O)c2ccc(C)o2)[C@@H]2CCCO[C@H]12`, the cytotoxicity at 10 µM was -153%.

(Values after ChEMBL document CHEMBL4513216, “Probing the Open Global Health Chemical Diversity Library for Multistage-Active Starting Points for Next-Generation Antimalarials” (ACS Infect Dis, 2020).)
